Measurements: ChEMBL document CHEMBL2311305, “Antiproliferative potency of novel benzofuran-2-carboxamides on tumour cell lines: cell death mechanisms and determination of crystal structure” (Eur J Med Chem, 2013)

Key:
SK-BR-3 = experiment: Cytotoxicity against human SKBR3 cells after 72 hrs by MTT assay; assay type: functional, cell-based; settings: SK-BR-3, 72 h
Summary of the method: (§1)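 Cells seeded at 3000-6000 per well on day 0, according to cell line doubling time. Compound added in five 10-fold dilutions, 72-h incubation, then MTT colorimetric read-out. Absorbances converted to percentage growth by NCI formulae. IC50 obtained by linear regression between the concentrations bracketing PG 50; ">100" assigned when no concentration reaches it. Quadruplicate points, three independent experiments.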

SW-620 = experiment: Cytotoxicity against human SW620 cells after 72 hrs by MTT assay; assay type: functional, cell-based; settings: Homo sapiens, SW-620, 72 h; summary of the method: as §1
MIA PaCa-2 = experiment: Cytotoxicity against human MIAPaCa2 cells after 72 hrs by MTT assay; assay type: functional, cell-based; summary of the method: as §1
MCF7 = experiment: Cytotoxicity against human MCF7 cells after 72 hrs by MTT assay; assay type: functional, cell-based; summary of the method: as §1
WI-38 = experiment: Cytotoxicity against human WI38 cells after 72 hrs by MTT assay; assay type: cell-based; settings: Homo sapiens, WI-38, 72 h; summary of the method: as §1
HeLa = experiment: Cytotoxicity against human HeLa cells after 72 hrs by MTT assay; assay type: functional, cell-based; settings: Homo sapiens, HeLa, 72 h; summary of the method: as §1

Work on N#Cc1ccc(NC(=O)c2cc3ccccc3o2)nc1 yielded an IC50 (SK-BR-3) of over 100 µM, an IC50 (SW-620) of 69.2 µM and an IC50 (MIA PaCa-2; Homo sapiens, MIA PaCa-2, 72 h) of 44.7 µM. It also gave an IC50 (MCF7; Homo sapiens, MCF7, 72 h) of 5.3 µM, an IC50 (WI-38) of 52.4 µM and an IC50 (HeLa) of 23.9 µM.
CN(C)c1ccc(NC(=O)c2cc3ccccc3o2)cc1 was tested, and the IC50 (SK-BR-3) was over 100 µM, the IC50 (SW-620) was 54.2 µM and the IC50 (MIA PaCa-2; mia paca-2) was 49.6 µM. It also gave an IC50 (MCF7; mcf7) of 8.5 µM, an IC50 (WI-38) of 81.2 µM and an IC50 (HeLa) of 49.1 µM.
In the case of O=C(Nc1ccc([N+](=O)[O-])cn1)c1cc2ccccc2o1, the IC50 (SK-BR-3) is reported as over 100 µM, the IC50 (SW-620) is reported as 76.5 µM and the IC50 (MIA PaCa-2; Homo sapiens, MIA PaCa-2, 72 h) is reported as 73.1 µM. For the same compound, the IC50 (MCF7; Homo sapiens, MCF7, 72 h) was 82.8 µM, the IC50 (WI-38) was 37.8 µM and the IC50 (HeLa) was 42.4 µM.
For N#Cc1ccc2nc(NC(=O)c3cc4ccccc4o3)[nH]c2c1, the IC50 (SK-BR-3) was over 100 µM, the IC50 (SW-620) was 9.2 µM and the IC50 (MIA PaCa-2; Homo sapiens, MIA PaCa-2, 72 h) was over 100 µM. It also gave an IC50 (MCF7; Homo sapiens, MCF7, 72 h) of over 100 µM, an IC50 (WI-38) of 9.1 µM and an IC50 (HeLa) of over 100 µM.
Compound O=C(Nc1ccc([N+](=O)[O-])cc1)c1cc2ccccc2o1 has an IC50 (SK-BR-3) of over 100 µM, an IC50 (SW-620) of 27.9 µM and an IC50 (MIA PaCa-2; Homo sapiens, MIA PaCa-2, 72 h) of 26.6 µM. For the same compound, the IC50 (MCF7; Homo sapiens, MCF7, 72 h) was 4.9 µM, the IC50 (WI-38) was 47.6 µM and the IC50 (HeLa) was 11.4 µM.
O=C(Nc1nc2ccc(C3=NCCN3)cc2s1)c1cc2ccccc2o1 gave an IC50 (SK-BR-3) of over 100 µM, an IC50 (SW-620) of 56.4 µM and an IC50 (MIA PaCa-2; Homo sapiens, MIA PaCa-2, 72 h) of 97.1 µM. It also gave an IC50 (MCF7; Homo sapiens, MCF7, 72 h) of 50.9 µM, an IC50 (WI-38) of 59.2 µM and an IC50 (HeLa) of 59.8 µM.
O=C(Nc1nc2ccc([N+](=O)[O-])cc2s1)c1cc2ccccc2o1 was tested, and the IC50 (SK-BR-3) was over 100 µM, the IC50 (SW-620) was over 100 µM and the IC50 (MIA PaCa-2; Homo sapiens, MIA PaCa-2, 72 h) was over 100 µM. The IC50 (MCF7; Homo sapiens, MCF7, 72 h) was 63.9 µM, the IC50 (WI-38) was 72.9 µM and the IC50 (HeLa) was 17.5 µM.
